According to ChEMBL document CHEMBL4622866, “Synthesis, biochemical evaluation, and molecular modeling of organophosphate-coumarin hybrids as potent and selective butyrylcholinesterase inhibitors” (Bioorg Med Chem Lett, 2020):
Activity calls are given as the source filed them. No cut-off for these calls is given here.

Key:
[1] = molecular target: Cholinesterase (Equus caballus) (UniProt P81908); test: Inhibition of equine BChE at 34 uM using butyrylthiocholine as substrate measured after 15 sec by Ellman's method relative to control
Cholinesterase (Equus caballus), sequence (P81908 whole entry): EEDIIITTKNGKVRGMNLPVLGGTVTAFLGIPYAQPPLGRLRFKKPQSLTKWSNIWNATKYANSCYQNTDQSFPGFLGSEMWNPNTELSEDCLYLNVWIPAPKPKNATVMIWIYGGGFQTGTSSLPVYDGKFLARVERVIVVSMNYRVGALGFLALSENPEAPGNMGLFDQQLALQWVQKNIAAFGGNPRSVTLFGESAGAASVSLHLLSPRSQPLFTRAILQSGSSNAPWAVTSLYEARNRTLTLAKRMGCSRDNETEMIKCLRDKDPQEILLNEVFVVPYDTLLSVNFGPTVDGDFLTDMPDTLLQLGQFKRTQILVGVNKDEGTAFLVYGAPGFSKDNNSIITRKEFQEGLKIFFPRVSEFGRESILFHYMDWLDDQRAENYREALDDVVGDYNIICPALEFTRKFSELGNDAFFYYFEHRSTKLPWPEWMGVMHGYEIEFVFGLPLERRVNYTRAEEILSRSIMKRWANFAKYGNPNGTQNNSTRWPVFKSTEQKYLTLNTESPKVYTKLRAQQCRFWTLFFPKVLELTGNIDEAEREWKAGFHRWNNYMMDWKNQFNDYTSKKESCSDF
How it was run: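 Single-concentration Ellman screen (120 μL scale) at 34 μM inhibitor with 2% MeOH (v/v) vehicle. Activity read after 15 s of enzyme exposure, in triplicate, reported as mean. Expressed relative to a vehicle-only control reaction.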

[2] = molecular target: Cholinesterase (Equus caballus) (UniProt P81908); test: Time dependent inhibition of equine BChE
Cholinesterase = Cholinesterase (Equus caballus, UniProt P81908); test: Inhibition of equine BChE using butyrylthiocholine as substrate measured after 15 sec by Ellman's method
Cholinesterase, sequence (P81908 whole entry): as above
How it was run: (§1)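 Ellman assay scaled to 120 μL reactions, with no enzyme–inhibitor pre-incubation. Activity read after 15 s of enzyme exposure. Inhibitor stocks were made in methanol and diluted into buffer; some values were determined in 2% DMSO. IC50 values are reported as mean with standard deviation.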

Acetylcholinesterase [3] = molecular target: T1, Acetylcholinesterase (Electrophorus electricus, UniProt O42275); test: Time dependent inhibition of electric eel AChE
T1 sequence (O42275 whole entry): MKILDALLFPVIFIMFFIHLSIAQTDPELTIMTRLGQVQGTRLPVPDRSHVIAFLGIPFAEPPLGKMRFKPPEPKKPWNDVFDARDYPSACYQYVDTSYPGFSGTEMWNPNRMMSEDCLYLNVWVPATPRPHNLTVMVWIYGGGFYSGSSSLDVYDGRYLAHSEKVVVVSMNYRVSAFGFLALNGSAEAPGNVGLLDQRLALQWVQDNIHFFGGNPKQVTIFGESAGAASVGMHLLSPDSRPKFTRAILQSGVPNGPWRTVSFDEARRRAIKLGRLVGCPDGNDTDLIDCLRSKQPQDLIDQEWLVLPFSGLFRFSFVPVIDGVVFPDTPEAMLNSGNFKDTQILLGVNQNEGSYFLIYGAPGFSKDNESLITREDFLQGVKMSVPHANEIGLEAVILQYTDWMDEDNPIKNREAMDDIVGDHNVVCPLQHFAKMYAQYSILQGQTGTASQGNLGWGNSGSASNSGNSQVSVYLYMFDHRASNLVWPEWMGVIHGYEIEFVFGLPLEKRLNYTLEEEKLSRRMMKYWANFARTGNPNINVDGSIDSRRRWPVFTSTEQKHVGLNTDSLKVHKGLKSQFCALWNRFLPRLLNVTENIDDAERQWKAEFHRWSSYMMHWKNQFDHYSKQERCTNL

[4] = Selectivity index, ratio of IC50 for electric eel AChE using acetylthiocholine as substrate measured after 15 sec by Ellman's method to IC50 for equine BChE using butyrylthiocholine as substrate measured after 15 sec by Ellman's method
Acetylcholinesterase [5] = molecular target: T1, Acetylcholinesterase; test: Inhibition of electric eel AChE using acetylthiocholine as substrate measured after 15 sec by Ellman's method; how it was run: as §1
[6] = molecular target: Cholinesterase (Equus caballus) (UniProt P81908); test: Binding affinity to equine BChE assessed as observed rate constant

SMILES	IC50 (Cholinesterase) [µM]	also measured
CC(=O)CC(c1ccccc1)c1c(O)c2ccccc2oc1=O (stereo unspecified)	–	inhibition [1]: 10%
CCCCOP(=O)(OCCCC)Oc1c(C(CC(C)=O)c2ccccc2)c(=O)oc2ccccc12 (racemic)	1.52	TDI [2]: Active; TDI (Acetylcholinesterase [3]): Not Active
CCOP(=O)(OCC)Oc1ccc(Cc2cc3ccccc3oc2=O)cc1	30.2	inhibition [2]: Active; Ratio IC50 [4]: 3; IC50 (Acetylcholinesterase [5]): 30.2 µM
O=c1oc2cccc(O)c2cc1Cc1ccc(O)cc1	32	–
CCOP(=S)(OCC)Oc1c(C(CC(C)=O)c2ccccc2)c(=O)oc2ccccc12 (racemic)	> 100	K [6]: 8.4 mM⁻¹ s⁻¹
CCOP(=O)(OCC)Oc1c(C(CC(C)=O)c2ccccc2)c(=O)oc2ccccc12 (racemic)	11.2	TDI [2]: Active; TDI (Acetylcholinesterase [3]): Not Active; K [6]: 142 mM⁻¹ s⁻¹
CCOP(=S)(OCC)Oc1ccc(Cc2cc3ccccc3oc2=O)cc1	53	–
CCS(=O)(=O)Oc1cccc2ccccc12	71.5	–
O=c1oc2ccccc2cc1Cc1ccc(O)cc1	51.2	–
O=c1oc2cccc(O)c2cc1Cc1ccccc1	> 700	–
CCOP(=O)(OCC)Oc1cccc2ccccc12	54	–
CCOP(=O)(OCC)Oc1cccc2oc(=O)c(Cc3ccccc3)cc12	0.363	–
